For 22 compounds, EC50, CC10 and CC50 results are on record in ChEMBL document CHEMBL4152363, “Andrographolide derivative as STAT3 inhibitor that protects acute liver damage in mice” (Bioorg Med Chem, 2018).

Where only a bound is given, the exact number is not on record here.

What all share (type): cell-based
For series [1], the target named is T1, Signal transducer and activator of transcription 3 (Homo sapiens, UniProt P40763). Nature of the series: Inhibition of IFNgamma-stimulated STAT3 activation in human HeLa cells incubated with IFNgamma for 16 hrs followed by compound addition measured after 24 hrs by luciferase reporter gene assay. The essentials:
(§1)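 AD-293 or HeLa cells in DMEM/10% FBS stimulated with 20 pg/mL IFN-γ; compound treatment 24 h; luciferase activity measured in cell extracts; EC50 derived.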
Background: In a reporter assay the amount or activity of a reporter protein is the signal.

The subject of series [2] is HeLa. Nature of the series: Cytotoxicity against human HeLa cells. In a few lines: (§2)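 AD-293 or HeLa cells grown in high-glucose DMEM with 10% FBS and 1% penicillin-streptomycin; compound exposure 24 h; cytotoxicity reported as CC10.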
The target in series [3] is T1, Signal transducer and activator of transcription 3. Kind of series: Inhibition of IFNgamma-stimulated STAT3 activation in human AD293 cells incubated with IFNgamma for 16 hrs followed by compound addition measured after 24 hrs by luciferase reporter gene assay. In a few lines: as §1
For series [4] the target is unchanged. Nature of the series: Inhibition of IL-6 stimulated STAT3 activation in human AD293 cells incubated with IL-6 for 16 hrs followed by compound addition measured after 6 hrs by luciferase reporter gene assay. In a few lines: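 AD-293 cells stimulated with 2.5 μg/mL IL-6; compound treatment 6 h; luciferase activity read from cell extracts; EC50 derived.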
Series [5] has the same target. Kind of series: Inhibition of […] activation in human AD293 cells incubated […] for 16 hrs followed by compound addition measured after 4 hrs by luciferase reporter gene assay.
Series [6] shares this target. Kind of series: Inhibition of […] activation in human HeLa cells incubated […] for 16 hrs followed by compound addition measured after 4 hrs by luciferase reporter gene assay. In a few lines: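 NF-κB pathway in AD-293 or HeLa cells stimulated with 50 ng/mL TNF-α; compound treatment 4 h; luciferase activity read from cell extracts; EC50 derived.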

Series [7] concerns AD293. Kind of series: (§3) Cytotoxicity against human AD293 cells. The following applies: ad293. In a few lines: as §2
A short description of series [8]: as §3. The following applies: AD293 cells. In a few lines: as §2

T1 sequence (P40763 whole entry): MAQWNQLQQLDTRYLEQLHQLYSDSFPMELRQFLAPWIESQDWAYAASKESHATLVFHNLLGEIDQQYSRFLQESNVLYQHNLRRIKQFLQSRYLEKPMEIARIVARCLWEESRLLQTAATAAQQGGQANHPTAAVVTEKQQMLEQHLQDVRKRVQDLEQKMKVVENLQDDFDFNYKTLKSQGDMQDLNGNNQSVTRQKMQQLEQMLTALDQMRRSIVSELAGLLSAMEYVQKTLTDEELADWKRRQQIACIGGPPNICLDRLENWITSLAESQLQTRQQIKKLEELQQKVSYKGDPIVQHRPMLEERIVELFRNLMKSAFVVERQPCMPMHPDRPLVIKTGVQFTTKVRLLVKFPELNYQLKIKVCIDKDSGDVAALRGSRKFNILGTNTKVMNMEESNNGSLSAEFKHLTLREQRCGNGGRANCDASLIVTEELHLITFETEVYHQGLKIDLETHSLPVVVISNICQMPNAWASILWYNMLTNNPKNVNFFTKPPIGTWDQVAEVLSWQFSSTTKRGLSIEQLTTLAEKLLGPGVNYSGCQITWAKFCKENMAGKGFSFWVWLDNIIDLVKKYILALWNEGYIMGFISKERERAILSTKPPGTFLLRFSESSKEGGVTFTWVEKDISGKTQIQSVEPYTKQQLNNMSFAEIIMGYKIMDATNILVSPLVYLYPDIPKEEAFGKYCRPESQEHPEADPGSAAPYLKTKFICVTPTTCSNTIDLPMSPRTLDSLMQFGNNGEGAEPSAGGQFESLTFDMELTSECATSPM

In the case of `C=C1CC[C@H]2[C@@](C)(CCC(=O)[C@@]2(C)CO)[C@@H]1C/C=C1/C(=O)OC[C@H]1OC(C)=O`, the EC50 (usually the concentration at which the effect is half-maximal) in series [1] was above 10 µM; in series [3], 7.93 µM; in series [4], 6.1 µM; in series [5] it was above 10 µM; in series [6] it was above 10 µM. In addition, the CC10 in series [2] and in series [7] was above 10 µM in each case.

Consider `CC(=O)OC[C@]1(C)C(=O)CC[C@@]2(C)[C@H](C/C=C3/C(=O)OC[C@@H]3O[Si](C)(C)C(C)(C)C)[C@@]3(CC[C@@H]21)CO3`, for which the EC50 in series [1] is above 10 µM; in series [3] it was 2.23 µM; in series [4], 2.56 µM; in series [5], above 10 µM; in series [6], 7.05 µM. The CC10 in series [2] and in series [7] was above 10 µM in each case.

As to `CC(=O)O[C@@H]1COC(=O)/C1=C/C[C@@H]1[C@]2(CC[C@@H]3[C@](C)(CO)[C@H](O)CC[C@]31C)CO2`, the concentration giving a half-maximal response (EC50) in series [1] is 9.45 µM; in series [3], 5.11 µM; in series [4] it was 3.11 µM; in series [5], 9.49 µM; in series [6], 9.67 µM. Moreover, the CC10 in series [2] was above 10 µM. Also, the CC50 – broadly, the concentration at which the toxic effect on the cells reaches its halfway point – in series [8] is 10.9 µM.

With `C=C1CC[C@@H]2[C@](C)(COC(C)=O)[C@H](OC(C)=O)CC[C@@]2(C)[C@@H]1C/C=C1/C(=O)OC[C@@H]1O[Si](C)(C)C(C)(C)C`, the EC50 in series [1], in series [3], in series [4], in series [5] and in series [6] was above 10 µM each time. For the same compound, the CC10 in series [2] and in series [7] was above 10 µM in each case.

With `CC(=O)OC[C@]1(C)C(=O)CC[C@@]2(C)[C@H](C/C=C3/C(=O)OC[C@@H]3O[Si](C)(C)C(C)(C)C)[C@]3(CC[C@@H]21)CO3`, the EC50 in series [1] is above 10 µM; in series [3] it was 2.55 µM; in series [4], 2.65 µM; in series [5] it was above 10 µM; in series [6], 9.91 µM. In addition, the CC10 in series [2] and in series [7] was above 10 µM each time.

With `CC(C)(C)[Si](C)(C)O[C@@H]1COC(=O)/C1=C/C[C@@H]1[C@]2(CC[C@@H]3[C@](C)(CO)[C@H](O)CC[C@]31C)CO2`, the EC50 in series [1] was above 10 µM; in series [3] it was 3.45 µM; in series [4], 3.05 µM; in series [5], above 10 µM; in series [6] it was above 10 µM. In addition, the CC10 in series [2] and in series [7] was above 10 µM each time.

`C=C1CC[C@H]2[C@@](C)(CCC(=O)[C@@]2(C)CO)[C@@H]1C/C=C1/C(=O)OC[C@@H]1O[Si](C)(C)C(C)(C)C`: the EC50 in series [1], in series [3], in series [4], in series [5] and in series [6] was above 10 µM each time. Also, the CC10 in series [2] and in series [7] was above 10 µM throughout.

As for `C=C1CC[C@H]2[C@@](C)(CCC(=O)[C@@]2(C)CO)[C@@H]1C/C=C1/C(=O)OC[C@@H]1OC(C)=O`, the EC50 in series [1], in series [3], in series [4], in series [5] and in series [6] was above 10 µM in each case. Besides, the CC10 in series [2] and in series [7] was above 10 µM in each case.

As to `CC(C)(C)[Si](C)(C)OC[C@]1(C)C(=O)CC[C@@]2(C)[C@H](C/C=C3/C(=O)OC[C@H]3O)[C@]3(CC[C@@H]21)CO3`, the 50% effective concentration (EC50) in series [1], in series [3], in series [4], in series [5] and in series [6] was above 10 µM in each case. In series [2], this compound showed a CC10 above 10 µM. In series [8], half-maximal cytotoxicity (CC50) was put at 8.31 µM.

For the compound `CC(=O)OC[C@]1(C)C(=O)CC[C@@]2(C)[C@H](C/C=C3/C(=O)OC[C@H]3O[Si](C)(C)C(C)(C)C)[C@@]3(CC[C@@H]21)CO3`, the half-maximal effective concentration (EC50) in series [1] was above 10 µM; in series [3], 5.81 µM; in series [4], 7.98 µM; in series [5] it was above 10 µM; in series [6], above 10 µM. The CC10 in series [2] and in series [7] was above 10 µM each time.

On to `C=C1CC[C@H]2[C@@](C)(CCC(=O)[C@@]2(C)CO[Si](C)(C)C(C)(C)C)[C@@H]1C/C=C1/C(=O)OC[C@@H]1OC(C)=O`, for which the EC50 in series [1] was 9.33 µM; in series [3], 4.75 µM; in series [4], 4.78 µM; in series [5], 7.98 µM; in series [6], above 10 µM. In series [2], the CC10 is above 10 µM. In addition, in series [8], the CC50 stood at 8.23 µM.

As for `C[C@@]12CCC(=O)[C@@](C)(CO)[C@H]1CC[C@]1(CO1)[C@H]2C/C=C1/C(=O)OC[C@H]1O`, the concentration giving a half-maximal response (EC50) in series [1], in series [3], in series [4], in series [5] and in series [6] was above 10 µM throughout. Moreover, the CC10 in series [2] and in series [7] was above 10 µM each time.

Consider `C=C1CC[C@H]2[C@@](C)(CCC(=O)[C@@]2(C)COC(C)=O)[C@@H]1C/C=C1/C(=O)OC[C@H]1O[Si](C)(C)C(C)(C)C`, for which the EC50 in series [1], in series [3], in series [4], in series [5] and in series [6] was above 10 µM in each case. Also, the CC10 in series [2] and in series [7] was above 10 µM each time.

For `CC(C)(C)[Si](C)(C)OC[C@]1(C)C(=O)CC[C@@]2(C)[C@H](C/C=C3/C(=O)OC[C@H]3O[Si](C)(C)C(C)(C)C)[C@]3(CC[C@@H]21)CO3`, the EC50 in series [1] is above 10 µM; in series [3], 4.4 µM; in series [4], above 10 µM; in series [5], above 10 µM; in series [6], above 10 µM. Moreover, the CC10 in series [2] and in series [7] was above 10 µM in each case.

For `C=C1CC[C@@H]2[C@](C)(COC(C)=O)[C@H](OC(C)=O)CC[C@@]2(C)[C@@H]1C/C=C1/C(=O)OC[C@H]1O[Si](C)(C)C(C)(C)C`, the EC50 in series [1] is above 10 µM; in series [3], 8.18 µM; in series [4], above 10 µM; in series [5] it was above 10 µM; in series [6], above 10 µM. Besides, the CC10 in series [2] and in series [7] was above 10 µM throughout.

For `C=C1CC[C@@H]2[C@](C)(CO)[C@H](O)CC[C@@]2(C)[C@@H]1C/C=C1/C(=O)OC[C@@H]1O[Si](C)(C)C(C)(C)C`, the 50% effective concentration (EC50) in series [1], in series [3], in series [4], in series [5] and in series [6] was above 10 µM each time. Moreover, the CC10 in series [2] and in series [7] was above 10 µM throughout.

Turning to `C=C1CC[C@H]2[C@@](C)(CCC(=O)[C@@]2(C)CO)[C@@H]1C/C=C1/C(=O)OC[C@H]1O[Si](C)(C)C(C)(C)C`, the concentration giving a half-maximal response (EC50) in series [1], in series [3], in series [4], in series [5] and in series [6] was above 10 µM throughout. The CC10 in series [2] and in series [7] was above 10 µM in each case.

With `C=C1CC[C@@H]2[C@](C)(CO[Si](C)(C)C(C)(C)C)[C@H](O)CC[C@@]2(C)[C@@H]1C/C=C1/C(=O)OC[C@@H]1OC(C)=O`, the half-maximal effective concentration (EC50) in series [1] worked out at 9.43 µM; in series [3], 8.15 µM; in series [4], 3.22 µM; in series [5], 7.28 µM; in series [6], 9.96 µM. Besides, in series [2], the CC10 was above 10 µM. The compound also showed a half-maximal cytotoxic concentration (CC50) in series [8] of 6.83 µM.

As to `C=C1CC[C@H]2[C@@](C)(CCC(=O)[C@@]2(C)COC(C)=O)[C@@H]1C/C=C1/C(=O)OC[C@@H]1O[Si](C)(C)C(C)(C)C`, the half-maximal effective concentration (EC50) in series [1], in series [3], in series [4], in series [5] and in series [6] was above 10 µM each time. For the same compound, the CC10 in series [2] and in series [7] was above 10 µM each time.

Consider `C=C1CC[C@H]2[C@@](C)(CCC(=O)[C@@]2(C)CO[Si](C)(C)C(C)(C)C)[C@@H]1C/C=C1/C(=O)OC[C@@H]1O`, for which the EC50 in series [1] was above 10 µM; in series [3], 4.72 µM; in series [4] it was 4.34 µM; in series [5], above 10 µM; in series [6] it was above 10 µM. Further, the CC10 in series [2] and in series [7] was above 10 µM throughout.

As for `CC(=O)O[C@@H]1COC(=O)/C1=C/C[C@@H]1[C@@]2(CC[C@@H]3[C@](C)(CO)[C@H](O)CC[C@]31C)CO2`, the 50% effective concentration (EC50) is above 10 µM in series [1]; 2.6 µM in series [3]; 3.04 µM in series [4]; 8.51 µM in series [5]; 7.54 µM in series [6]. Moreover, the CC10 in series [2] and in series [7] was above 10 µM throughout.

Regarding `C=C1CC[C@@H]2[C@](C)(CO)[C@H](O)CC[C@@]2(C)[C@@H]1C/C=C1/C(=O)OC[C@H]1O` [ANDROGRAPHOLIDE], the EC50 in series [1], in series [3], in series [4], in series [5] and in series [6] was above 10 µM throughout. The CC10 in series [2] and in series [7] was above 10 µM each time.
